Assay outcomes (PubChem BioAssay)
MC4R antagonist: MC4R antagonists of cAMP signaling, primary screen, cell-based, TR-FRET, antagonist arm of biased-ligand search. inhibition, % at 6.5 µM. MC4R-expressing cells, MTII-stimulated cAMP, LANCE TR-FRET. hit rate 0.48% among 360,000;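 active = inhibition above its plate's cutoff, the mean of tested wells on that plate plus 3 SD, cut at about 29% in these data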
Target sequence (P32245 whole entry, looked up): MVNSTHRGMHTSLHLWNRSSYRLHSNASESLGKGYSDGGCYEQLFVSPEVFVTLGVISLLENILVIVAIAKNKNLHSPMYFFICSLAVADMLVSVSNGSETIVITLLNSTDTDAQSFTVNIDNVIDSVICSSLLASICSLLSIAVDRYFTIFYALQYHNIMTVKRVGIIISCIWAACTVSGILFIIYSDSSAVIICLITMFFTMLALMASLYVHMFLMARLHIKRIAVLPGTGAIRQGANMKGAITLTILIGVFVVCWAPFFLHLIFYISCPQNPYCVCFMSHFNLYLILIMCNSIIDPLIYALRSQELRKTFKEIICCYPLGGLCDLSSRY
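Material: U2OS-MC4R stable cell line | Reagent: Melanotan II challenge after compound preincubation | Doses: One concentration, 6.5 µM nominal | Incubation: 30-min compound preincubation, 1-h Melanotan II challenge, 1-h detection, room temperature | Signal: TR-FRET cAMP assay | Replicates: One well per compound, no replicates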
A1 inh: caspase 3/7 activation in MEF A1-2A-BIM cells, primary screen, A1 inhibitor project, cell-based, luminescence, HTS; hit rate 0.066% among 330,000; caspase activation, % (no concentration beside the values); AID 2462, 2010; Caspase-Glo 3/7 luminescence, 3 h; percent of clofoctol response, vehicle zero;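 active = over half of replicate activation scores above 10%, or exactly half above 10 with the replicate mean above 10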
CHOP UPR activ: activators of apoptotic CHOP UPR arm, primary screen, cell-based, CHO-CHOP luciferase reporter, luminescence, uHTS | UPR activation; percent of tunicamycin response over DMSO baseline | activation, % at 10 µM | hit rate 0.34% among 330,000 | AID 449763, 2010;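 active = at 10 µM dose, activation of 40% or more, normalized to positive control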
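Test system: CHO-CHOP cells, stable luciferase reporter of PERK-eIF2a-CHOP signalling | Quantity: 500 CHO-CHOP cells per well | Buffer or medium: F12 plus 10% serum | Compound dosing: 10 µM single point, 0.5% DMSO | Schedule: 6 h compound treatment, 37 °C | Signal: Luciferase luminescence | Control set: Tunicamycin high control, DMSO low control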
MC4R barr agon: MC4R agonists recruiting beta-arrestin, primary screen, cell-based, luminescence, agonist arm of biased-ligand search; hit rate 0.98% among 360,000; U2OS MC4R beta-arrestin complementation; percent of melanotan II response, DMSO zero; activation, % at 8.9 µM; Melanocortin receptor 4 (Homo sapiens), P32245;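 active = activation above a per-plate cutoff, the mean activation of sample wells on that plate plus 3 SD, cut at about 8% in these data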
XBP1 UPR activ: activators of adaptive XBP1 UPR arm, primary screen, cell-based, CHO-XBP1 luciferase reporter, luminescence, uHTS; IRE1-XBP1 UPR activation; percent of tunicamycin response, DMSO as zero; activation, % at 20 µM; hit rate 0.33% among 330,000; AID 463104, 2010;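 active = versus positive control, 20 µM dose yields 30% or more activation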
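Signal: luciferase luminescence; Assay system: CHO-XBP1 luciferase reporter cells; Amount: one thousand reporter cells per well; Dosing: 20 µM single concentration, DMSO 1%; Benchmarks: high control tunicamycin 10 µg/mL final, low control DMSO vehicle only; Schedule: 6 h compound exposure at 37 °C, 5% CO2; Evaluation: percent activation relative to tunicamycin reference.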
cAMP nonselect: nonselective cAMP signaling inhibitors, parental cells, counter-screen for MC4R biased antagonist project, cell-based, TR-FRET, U2OS, forskolin, triplicate; hit rate 26% among 1,600; AID 602193, 2012; shares compounds with MC4R antagonist; LANCE TR-FRET; inhibition, % at 6.5 µM;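 active = mean inhibition over triplicates above the low-control well mean plus 3 SD, set per campaign, cut at about 13% in these data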;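 note: signal is single emission at 671 nm which falls as cellular cAMP rises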
MC4R cAMP antag: MC4R cAMP antagonists, retest, confirmation, cell-based, TR-FRET; shares compounds with MC4R antagonist; MC4R-expressing cells, MTII-stimulated cAMP; inhibition, % at 6.5 µM; hit rate 27% among 1,600; AID 602195, 2012; in the data active = inhibition above about 29%
Each line names hits and unclear results; the compound was inactive in the other large screens (follow-up assays come after a bar, where shown). Hits are enriched below; roughly 2% of the tested compounds scored in any of these assays.

C/C(=N\Nc1ncc(Cl)cc1Cl)c1ccc(C#N)cc1	none
Cc1c(C(=O)NCc2cccs2)sc(=O)n1Cc1ccc(S(C)(=O)=O)cc1	none (no result: A1 inh, CHOP UPR activ, XBP1 UPR activ)
COc1ccccc1CNC(=O)c1oc2ccc(S(=O)(=O)N3CCCC3)cc2c1C	MC4R antagonist 29.3 | cAMP nonselect inactive | MC4R cAMP antag inactive
CC(C)NC(=O)Nc1ccc2c(c1)C(=O)N([C@@H](C)CO)C[C@H](C)[C@H](CN(C)S(=O)(=O)c1ccccc1)OCCCC[C@H](C)O2	none (no result: A1 inh, CHOP UPR activ, XBP1 UPR activ)
O=C(c1ccc([N+](=O)[O-])cc1)N(Cc1ccc(Br)cc1)N1C(=O)CCCC1=O	MC4R antagonist 43.8, MC4R barr agon 9.1 | cAMP nonselect 17.1 | MC4R cAMP antag inactive
Cc1nc2ccc(Br)cc2c(-c2ccccc2)c1C(=O)O	MC4R antagonist 35.5 | cAMP nonselect 48.5 | MC4R cAMP antag 96.2
O=C(COC(=O)c1ccc(Cl)c([N+](=O)[O-])c1)Nc1ccccc1OC(F)F	MC4R antagonist 33.6 | cAMP nonselect 21.1 | MC4R cAMP antag 46.7
COc1ccc(S(=O)(=O)N[C@@H](C)C(=O)OCC(=O)Nc2cc3oc4ccccc4c3cc2OC)cc1	MC4R antagonist 35.5 | cAMP nonselect 23.3 | MC4R cAMP antag 38.6
COc1ccc(CNC(=O)c2oc3ccc(S(=O)(=O)N4CCOCC4)cc3c2C)cc1	MC4R antagonist 31.8 | cAMP nonselect inactive | MC4R cAMP antag inactive
Cc1ccc(NC(=O)c2sc(N)nc2-c2ccccc2)cc1C	none
Cc1sc2ncnc(Sc3nnnn3-c3ccccc3)c2c1C	none
COc1ccc(-c2cc(C(F)F)n3ncc(C(=O)N4CCc5ccccc54)c3n2)cc1	none
COc1ccc(-n2cccc2/C=C2\C(=N)N3N=C(C(C)C)SC3=NC2=O)cc1	MC4R antagonist 46.6 | cAMP nonselect inactive | MC4R cAMP antag inactive
COc1cc2c(cc1NC(=O)COC(=O)CNS(=O)(=O)c1ccc(C)cc1)oc1ccccc12	MC4R antagonist 30.4 | cAMP nonselect inactive | MC4R cAMP antag 40.8
CCC(=O)N1CCCC(C(=O)Nc2ccc3cn[nH]c3c2)CC1 (centres undefined)	none (no result: A1 inh, CHOP UPR activ, XBP1 UPR activ)
COc1ccccc1-c1ccc2c(c1)C(C)(Cc1ccc(F)c(Cl)c1)C(=O)N2 (centres undefined)	none (no result: A1 inh, CHOP UPR activ, XBP1 UPR activ)
NS(=O)(=O)c1ccc(CCNS(=O)(=O)c2ccc(Cl)nc2)cc1	MC4R antagonist 35.0 | cAMP nonselect 19.3 | MC4R cAMP antag inactive
Cc1ccc(S(=O)(=O)NCC(=O)OCC(=O)Nc2ccccc2OC(F)F)cc1	MC4R antagonist 33.4 | cAMP nonselect 13.4 | MC4R cAMP antag 29.2
CCC1=NN2C(=N)/C(=C\c3cccn3-c3ccc(C)cc3C)C(=O)N=C2S1	MC4R antagonist 43.7 | cAMP nonselect inactive | MC4R cAMP antag inactive
Cc1cc(OCCN2CC(C)OC(C)C2)ccc1[N+](=O)[O-] (centres undefined)	none
O=C(CNS(=O)(=O)c1ccc2ccccc2c1)OCC(=O)c1ccc(Br)s1	MC4R antagonist 46.9 | cAMP nonselect 23.4 | MC4R cAMP antag 42.6
CN(C)S(=O)(=O)c1ccc(SCC(=O)Nc2cccc(S(=O)(=O)N3CCCC3)c2)nc1	none (no result: A1 inh, CHOP UPR activ, XBP1 UPR activ)
Cc1ccc(S(=O)(=O)NCC(=O)NCC(=O)OCc2c(F)cccc2Cl)cc1	MC4R antagonist 32.9 | cAMP nonselect 27.1 | MC4R cAMP antag 40.0
O=C(c1ccncc1)N1CCN(c2cc(-c3ccccc3)nc3cc(-c4cccc(Cl)c4)nn23)CC1	none (no result: A1 inh, CHOP UPR activ, XBP1 UPR activ)
Cc1ccc(S(=O)(=O)NCC(=O)OCC(=O)NCc2ccc(F)cc2)cc1	MC4R antagonist 34.3 | cAMP nonselect 18.0 | MC4R cAMP antag inactive
COc1ccc(NC(=S)N/N=C/c2cccn2Cc2ccc(F)cc2Cl)cc1	none
CCOCC(=O)Nc1ccccc1C(=O)O	MC4R antagonist 29.8 | cAMP nonselect inactive | MC4R cAMP antag inactive
